Results as given in ChEMBL document CHEMBL1153719, “Synthesis and biological evaluation of dehydroabietic acid derivatives” (Eur J Med Chem, 2010).
Converted amounts (≈) assume the structure as drawn. The source made the active and inactive calls. The rule behind the calls is not given here.

Experiments:
[1] = tested on: Vero; assay: Selectivity index, ratio of IC50 for african green monkey Vero cells to IC50 for human HeLa cells; assay type: functional
[2] = tested on: Human alphaherpesvirus 1; assay: Antiviral activity against Human herpesvirus 1 infected in human HeLa cells assessed as maximal nontoxic dose caused highest viral reduction factor after 36 hrs by end point titration method; assay type: functional, organism-based
[3] = tested on: Vero; assay: Cytotoxicity against african green monkey Vero cells after 48 hrs by MTT assay; assay type: cell-based; conditions: Chlorocebus sabaeus
Method in brief: (§1)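 HeLa and Vero monolayers were trypsinized, washed and seeded per well (HeLa 1.5×10^4; Vero 1.25×10^4). After 24 h, diluted compounds were added with 0.05% DMSO and incubated 48 h at 37 °C in 5% CO2. Read-out was MTT. IC50 came from linear regression of dose-effect curves, at least four dilutions in quadruplicate, as mean ± S.E.M. Vincristine was the positive control.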

[4] = tested on: Candida parapsilosis; assay: Antifungal activity against Candida parapsilosis ATCC 22019 at <100 ug/ml after 24 hrs by AFST-EUCAST method; assay type: functional, organism-based
Method in brief: (§2)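 EUCAST broth microdilution for fermentative yeasts. Seven serial dilutions were tested in duplicate at final concentrations of 100 to 2 µg/mL, with 0.05% DMSO. Inoculum was 0.5–2.5×10^5 CFU/mL. […] Amphotericin B and itraconazole served as controls (0.031–16 µg/mL). Triplicates were run in three separate assays; results are given as range and geometric mean.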

[5] = tested on: Candida tropicalis; assay: Antifungal activity against Candida tropicalis CECT 11901 at <100 ug/ml after 24 hrs by AFST-EUCAST method; assay type: functional, organism-based; method in brief: as §2
[6] = tested on: Jurkat; assay: Cytotoxicity against human Jurkat cells after 48 hrs by MTT assay; assay type: functional, cell-based
Method in brief: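 Suspension Jurkat cells were seeded at 3.00×10^4 per well. Diluted compounds were added directly, with 0.05% DMSO, and incubated 48 h at 37 °C. Read-out was MTT. IC50 came from linear regression of dose-effect curves, at least four dilutions in quadruplicate, as mean ± S.E.M. Vincristine was the positive control.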

[7] = tested on: Vero; assay: Selectivity index, ratio of IC50 for african green monkey Vero cells to IC50 for human Jurkat cells; assay type: functional
[8] = tested on: Human alphaherpesvirus 1; assay: Antiviral activity against Human herpesvirus 1 infected in human HeLa cells assessed as ratio of viral titer in absence of drug over viral titer in presence of drug after 36 hrs by end point titration method; assay type: functional, organism-based
[9] = Cytotoxicity against african green monkey Vero cells assessed as minimal toxic dosed detached 100% of the cell monolayer; conditions: chlorocebus sabaeus, read-out: CC100
[10] = tested on: HeLa; assay: Cytotoxicity against human HeLa cells after 48 hrs by MTT assay; assay type: functional, cell-based; method in brief: as §1
[11] = tested on: Pichia kudriavzevii; assay: Antifungal activity against Candida krusei ATCC 6258 at <100 ug/ml after 24 hrs by AFST-EUCAST method; assay type: functional, organism-based; method in brief: as §2
[12] = tested on: Candida albicans; assay: Antifungal activity against Candida albicans ATCC 10231 at <100 ug/ml after 24 hrs by AFST-EUCAST method; assay type: functional, organism-based; method in brief: as §2
[13] = tested on: Human alphaherpesvirus 1; assay: Antiviral activity against Human herpesvirus 1 infected in african green monkey Vero cells assessed as ratio of viral titer in absence of drug over viral titer in presence of drug after 36 hrs by end point titration method; assay type: functional
Method in brief: (§3)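 HSV-1 stock was grown in HeLa cells. Two-fold compound dilutions were premixed with one infectious dose of virus for 0.5 h at 37 °C, then added to confluent HeLa or Vero monolayers for 36 h at 37 °C in 5% CO2. End-point titration gave the reduction factor, virus titer without compound over titer with compound, at the maximal nontoxic dose. Acyclovir and heparin were the controls.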

[14] = tested on: Human alphaherpesvirus 1; assay: Antiviral activity against Human herpesvirus 1 infected in african green monkey Vero cells assessed as maximal nontoxic dose caused highest viral reduction factor after 36 hrs by end point titration method; assay type: functional; method in brief: as §3
[15] = tested on: Aspergillus terreus; assay: Antifungal activity against Aspergillus terreus after 24 hrs by AFST-EUCAST method; assay type: functional
[16] = tested on: Aspergillus niger; assay: Antifungal activity against Aspergillus niger after 24 hrs by AFST-EUCAST method; assay type: functional
[17] = tested on: Aspergillus fumigatus; assay: Antifungal activity against Aspergillus fumigatus after 24 hrs by AFST-EUCAST method; assay type: functional
[18] = Solubility in DMSO; assay type: physicochemical
[19] = Cytotoxicity against human HeLa cells assessed as minimal toxic dosed detached 100% of the cell monolayer; conditions: read-out: CC50

| MIC [15] | MIC [16] | MIC [17] | solubility [18] | SMILES | Ratio IC50 [1] | Activity [2] | IC50 [3] | Activity [4] | Activity [5] | IC50 [6] | Ratio IC50 [7] | Activity [8] | MCC [9] | IC50 [10] | Activity [11] | Activity [12] | Ratio [13] | Activity [14] | MCC [19] |
| --- | --- | --- | --- | --- | --- | --- | --- | --- | --- | --- | --- | --- | --- | --- | --- | --- | --- | --- | --- |
|  |  |  |  | CC(C)c1ccc2c(c1)CC[C@H]1[C@](C)(C=O)CCC[C@]21C [DEHYDROABIETINAL] | 1.3 | inactive | 32 µg/mL (≈ 113 µM) | inactive | inactive | 17 µg/mL (≈ 59.8 µM) | 1.9 | inactive | 50 µg/mL | 24 µg/mL (≈ 84.4 µM) | inactive | inactive |  |  |  |
|  |  |  |  | CC(C)c1ccc2c(c1)CC[C@H]1[C@](C)(COC(=O)c3ccccc3)CCC[C@]21C [DEHYDROABIETINOLBENZOATE] |  | inactive | ≥ 200 µg/mL | inactive |  | 57 µg/mL (≈ 146 µM) | >3.5 | inactive | > 50 µg/mL | ≥ 200 µg/mL | inactive | inactive | 3.16 | 50 µg/mL |  |
|  |  |  |  | Nc1nc2c(ncn2COCCO)c(=O)[nH]1 [ACYCLOVIR] |  |  |  |  |  |  |  |  | > 600 µg/mL |  |  |  | 1000 | 6 µg/mL |  |
| 39.7 µg/mL (≈ 132 µM) |  |  |  | CC(C)c1ccc2c(c1)CC[C@H]1[C@](C)(C(=O)O)CCC[C@]21C [DEHYDROABIETIC ACID] | 0.9 | inactive | 91 µg/mL (≈ 303 µM) | inactive |  | 28 µg/mL (≈ 93.2 µM) | 3.2 | inactive | > 50 µg/mL | 101 µg/mL (≈ 336 µM) | inactive | inactive |  |  |  |
|  |  |  |  | CC(C)c1ccc2c(c1)[C@H](O)C[C@H]1[C@](C)(C=O)CCC[C@]21C | 1.6 | inactive | 36 µg/mL (≈ 120 µM) | inactive | inactive | 12 µg/mL (≈ 39.9 µM) | 3 | inactive |  | 23 µg/mL (≈ 76.6 µM) | inactive | inactive |  |  |  |
|  |  |  |  | CC(C)c1ccc2c(c1)C(=O)C[C@H]1[C@](C)(CO)CCC[C@]21C | 0.9 | inactive | 27 µg/mL (≈ 89.9 µM) | inactive | inactive | 17 µg/mL (≈ 56.6 µM) | 1.6 | inactive | 25 µg/mL | 30 µg/mL (≈ 99.9 µM) | inactive | inactive |  |  |  |
|  |  |  |  | COC(=O)[C@]1(C)CCC[C@]2(C)c3ccc(C(C)C)cc3CC[C@@H]12 [METHYL DEHYDROABIETATE] | 1.3 | inactive | 36 µg/mL (≈ 114 µM) | inactive | inactive | 21 µg/mL (≈ 66.8 µM) | 1.7 | inactive | > 50 µg/mL | 28 µg/mL (≈ 89 µM) | inactive | inactive |  |  |  |
|  |  |  |  | CC(C)C1=CC2=CC[C@@H]3[C@](C)(CCC[C@@]3(C)C(=O)O)[C@H]2CC1 |  | inactive |  |  |  |  |  | inactive |  |  |  |  |  |  |  |
|  | 63 µg/mL (≈ 208 µM) | 50 µg/mL (≈ 165 µM) |  | CC(C)c1ccc2c(c1)[C@H](O)C[C@H]1[C@](C)(CO)CCC[C@]21C | 1.5 | inactive | 30 µg/mL (≈ 99.2 µM) | inactive | inactive | 12 µg/mL (≈ 39.7 µM) | 2.5 | inactive | 25 µg/mL | 20 µg/mL (≈ 66.1 µM) | inactive | inactive |  |  |  |
|  |  |  | Insoluble | CC(C)c1ccc2c(c1)CC[C@H]1[C@](C)(COC(=O)c3cccnc3)CCC[C@]21C [DEHYDROABIETINOLNICOTINATE] |  |  |  |  |  |  |  |  |  |  |  |  |  |  |  |
|  |  |  |  | COC(=O)[C@]1(C)CCC[C@@]2(C)[C@H]1CC=C1C=C(C(C)C)CC[C@@H]12 [METHYL ABIETATE] |  | Active |  |  |  |  |  | inactive |  |  |  |  |  |  | 11 µM |
|  |  |  |  | CC(=O)OC[C@]1(C)CCC[C@]2(C)c3ccc(C(C)C)cc3CC[C@@H]12 [DEHYDROABIETINOL ACETATE] | 3.4 | inactive | 95 µg/mL | inactive | inactive | 22 µg/mL | 4.3 | inactive | > 50 µg/mL | 28 µg/mL | inactive | inactive | 10 | 25 µg/mL |  |
|  |  |  |  | CC(C)c1ccc2c(c1)CC[C@H]1[C@](C)(CO)CCC[C@]21C [POMIFERIN A] | 2.9 | inactive | 38 µg/mL (≈ 133 µM) | inactive | inactive | 9.7 µg/mL (≈ 33.9 µM) | 3.9 | inactive | 50 µg/mL | 13 µg/mL (≈ 45.4 µM) | inactive | inactive |  |  |  |
